TRPC4 act = activators of mouse TRPC4 channel; Q9QUQ5; HEK293 TRPC4beta/mu-opioid, Fluo4 calcium fluorescence; active compounds read high; B-score at 10 µM; actives 0.49% (n = 310,000); AID 2237;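 active means B-score above 5 SD of library B-scores, and initial fluorescence ratio not above library mean plus 5 SD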;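 further: positive B-score marks a calcium rise read as TRPC4 activation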
Target sequence (Q9QUQ5 whole entry, looked up): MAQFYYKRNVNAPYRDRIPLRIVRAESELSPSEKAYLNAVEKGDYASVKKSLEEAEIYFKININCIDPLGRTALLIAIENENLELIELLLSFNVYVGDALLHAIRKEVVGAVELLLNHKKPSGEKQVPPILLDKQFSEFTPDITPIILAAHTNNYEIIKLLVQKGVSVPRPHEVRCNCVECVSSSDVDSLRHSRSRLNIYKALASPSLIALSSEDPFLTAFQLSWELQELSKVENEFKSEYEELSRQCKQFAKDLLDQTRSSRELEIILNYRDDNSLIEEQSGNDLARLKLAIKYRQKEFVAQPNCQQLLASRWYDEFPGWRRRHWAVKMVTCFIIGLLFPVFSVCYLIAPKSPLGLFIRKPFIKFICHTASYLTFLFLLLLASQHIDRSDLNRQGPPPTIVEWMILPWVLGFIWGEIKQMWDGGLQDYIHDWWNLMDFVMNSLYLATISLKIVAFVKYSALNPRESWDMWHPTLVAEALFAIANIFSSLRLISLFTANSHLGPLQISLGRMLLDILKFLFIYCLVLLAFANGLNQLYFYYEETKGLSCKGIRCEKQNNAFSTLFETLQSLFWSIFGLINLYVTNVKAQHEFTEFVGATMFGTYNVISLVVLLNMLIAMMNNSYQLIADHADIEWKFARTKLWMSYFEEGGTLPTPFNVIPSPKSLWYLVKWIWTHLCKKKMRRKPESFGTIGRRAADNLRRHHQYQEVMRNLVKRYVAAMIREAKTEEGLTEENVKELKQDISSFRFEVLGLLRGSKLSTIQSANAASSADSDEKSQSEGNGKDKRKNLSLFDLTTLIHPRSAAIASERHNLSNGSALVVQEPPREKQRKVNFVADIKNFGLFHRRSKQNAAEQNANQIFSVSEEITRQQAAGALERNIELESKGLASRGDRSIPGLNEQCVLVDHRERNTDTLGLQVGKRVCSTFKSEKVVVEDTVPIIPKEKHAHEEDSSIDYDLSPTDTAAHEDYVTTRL
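Assay system – TRPC4beta and mu-opioid receptor HEK293 stable cells · Measured by – Fluo4 fluorescence, kinetic · Schedule – dye loading 45 min room temperature, 110 s kinetic read · Read-out – B-scored integrated calcium fluorescence ratio · Controls – buffer and maximal DAMGO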
TRPC6 inhibitor = blocks the mouse TRPC6 cation channel. HEK293-TRPC6, membrane potential dye, ACh-evoked depolarization; active compounds read low. B-score at 10 µM. actives 1.1% (n = 310,000). AID 2553;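 active means B-score under library mean minus 3 SD, initial fluorescence not abnormally high, positive integrated signal ratio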;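 further: B-score derived from integrated fluorescence ratio over the kinetic read; more negative B-score means stronger inhibition of depolarization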
TRPC6 activator = activates the mouse TRPC6 cation channel; Q61143; HEK293-TRPC6 membrane potential dye fluorescence; active compounds read high; B-score at 10 µM; actives 0.13% (n = 310,000); AID 2550;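 active means B-score of the integrated fluorescence ratio above library mean plus 3 SD, and starting fluorescence ratio within library mean plus 5 SD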;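 further: higher score means more depolarization so channel activation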
TRPC4 PAM = TRPC4 (mouse) allosteric potentiation; HEK293 TRPC4beta/mu-opioid, DAMGO EC20, Fluo-4 Ca2+ flux; active compounds read high; B-score at 10 µM; actives 0.42% (n = 310,000); AID 2227;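 active means B-score of calcium response area above 5 SD of library B-scores, with initial fluorescence ratio within 5 SD of library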;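 further: B-score of integrated fluorescence ratio over time as area under calcium response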
TRPC4 block = blocks the mouse TRPC4 cation channel | HEK293 TRPC4beta/mu-opioid, DAMGO-evoked Fluo4 calcium flux; active compounds read low | Q9QUQ5 | actives 0.39% (n = 300,000) | B-score at 10 µM;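 active means B-score over 3 SD under the library average, no early fluorescence shift, positive overall ratio signal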
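test system = HEK293 cells with stable TRPC4beta plus mu-opioid receptor expression | detection = Fluo4 Ca2+ flux fluorescence | read-out = integrated fluorescence ratio relative to baseline, converted to per-well B score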
TRPC4 sel inh 2 = mouse TRPC4 off-target activity of TRPC6 inhibitors, second screen. actives 42% (n = 920). AID 2776. inhibition, % at 10 µM. HEK293 TRPC4/MOR, membrane potential dye fluorescence; channel activated by saturating DAMGO dose. shares compounds with TRPC6 inhibitor;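 active means compounds whose fluorescence signal differed from control wells by over 3 SD, either direction, in both duplicate plates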
TRPC4 spec = selectivity of TRPC6 inhibitors: effect on mouse TRPC4. shares compounds with TRPC6 inhibitor. HEK293 TRPC4/mu-opioid, membrane potential fluorescence. activity change, negative = inhibition, % at 10 µM. actives 61% (n = 920). AID 2777;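 active means rise or fall in signal beyond 3 SD of buffer-only wells in both replicate plates, either sign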;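 further: integrated kinetic ratio of fluorescence range over baseline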
HEK293 MPD ctr 2-1 = parental HEK293 nonspecific activity of TRPC6 inhibitors, second screen. parental HEK293 membrane potential dye fluorescence; maximal acetylcholine challenge after compound addition. actives 31% (n = 920). shares compounds with TRPC6 inhibitor. signal change vs control, % at 10 µM;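 active means membrane potential signal moving either way by over 3 SD of the maximum-effect control, in both duplicate plates, meaning non-specific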
HEK293 MPD ctr-1 = counter-screen for TRPC6 inhibitors: effect in parental HEK293 cells; shares compounds with TRPC6 inhibitor; parental HEK293 membrane potential dye fluorescence; membrane potential signal change, % at 10 µM; actives 60% (n = 920); AID 2780;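 active means membrane potential signal shifting up or down by more than 3 SD of buffer-only wells, on both duplicate plates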
HEK293 MPD ctr-2 = counter-screen for TRPC6 modulators: effect in parental HEK293 cells; membrane potential signal change, % at 10 µM; actives 51% (n = 2,400); membrane potential dye fluorescence; shares compounds with TRPC6 inhibitor;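 active means membrane potential signal moves up or down beyond 5 SD from buffer-only wells, on both duplicate plates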
HEK293 MPD ctr 2-2 = second check of TRPC6 modulator effects in parental HEK293 cells; actives 14% (n = 2,400); AID 488926; shares compounds with TRPC6 inhibitor; inhibition, % at 10 µM; membrane potential dye fluorescence; after compound, maximal acetylcholine stimulation;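 active means membrane potential signal drops by more than 5 SD from the mean control signal, in both duplicate plates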;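 further: plate controls were acetylcholine ECmax control wells for no effect and buffer only wells for full effect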
TRPC4/MOR mod = selectivity of TRPC6 modulators against mouse TRPC4; shares compounds with TRPC6 inhibitor; HEK293 TRPC4/mu-opioid, membrane potential fluorescence; percent change from control (negative = decrease, positive = increase), % at 10 µM; actives 69% (n = 2,400); AID 488927;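 active means membrane potential signal moved up or down beyond 5 SD of buffer control wells, in both duplicate plates, actives on both sides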;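 further: plate controls were assay buffer wells for no effect and DAMGO maximal-effect wells for full effect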
TRPC4/MOR inh 2 = mouse TRPC4 off-target activity of TRPC6 modulators, second screen; inhibition, % at 10 µM; actives 55% (n = 2,400); HEK293 TRPC4/mu-opioid, membrane potential dye fluorescence; stimulated with maximal-effect DAMGO; shares compounds with TRPC6 inhibitor;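 active means drop in membrane potential signal beyond 5 SD of the control wells in both duplicate plates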;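 further: TRPC4 counter screen for TRPC6 hits run under conditions tuned for TRPC6 not TRPC4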
TRPC6 inh conf = mouse TRPC6 inhibitor confirmation. shares compounds with TRPC6 inhibitor. HEK293-TRPC6, membrane potential dye, ACh-evoked depolarization. inhibition, % at 10 µM. actives 43% (n = 3,300). AID 488960;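 active means fluorescence ratio falls more than 5 SD below the full-stimulation control mean, in both duplicate runs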;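 further: integrated fluorescence ratio of peak minus minimum over baseline after agonist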
TRPC6 act conf = confirmation of mouse TRPC6 activators; shares compounds with TRPC6 inhibitor; HEK293-TRPC6 membrane potential dye fluorescence, FDSS; activation, % at 10 µM; actives 11% (n = 2,800); AID 488961;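 active means ratio signal rise beyond 5 SD above unstimulated control wells' mean, seen in both duplicate runs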;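 further: plate controls were buffer EC0 wells for no effect and acetylcholine ECmax response for full effect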
* = called active by the depositor; i = inactive; / = no result given. Rows were chosen to be rich in hits. Some 2.3% of all compounds tested hit in one or more screens of this group.

SMILES	TRPC4 act	TRPC6 inhibitor	TRPC6 activator	TRPC4 PAM	TRPC4 block	HEK293 MPD ctr-2	HEK293 MPD ctr 2-2	TRPC4/MOR mod	TRPC4/MOR inh 2	TRPC6 inh conf	TRPC6 act conf	others
N=c1c2c3c(sc2ncn1Nc1ccccc1)CCC3	i	-5.3*	i	i	i	i	i	-8.5%*	52%*	51%*	i
CCC(C)c1ccccc1OCCCNC1CCCC1 (stereo not drawn)	i	-5*	i	i	i	232%*	i	58%*	58%*	44%*	/
CN(C)CCOC(=O)/C(=C/c1cn(C)c2ccccc12)NC(=O)c1ccccc1	i	-7.7*	i	i	i	/	/	/	/	i	i	TRPC4 sel inh 2=i;TRPC4 spec=i;HEK293 MPD ctr 2-1=i;HEK293 MPD ctr-1=i
O=C(CN1CCCC1)Nc1c2c(nc3ccccc13)N(Cc1ccccc1)CC2	i	-6.1*	i	i	i	-312%*	i	-49%*	62%*	46%*	i
N#Cc1c(-c2ccccc2)nc(SCC(=O)Nc2ccc(OC(F)(F)Cl)cc2)[nH]c1=O	i	i	i	i	i	/	/	/	/	/	/
CCOC(=O)c1cnc2ccc(OC)cc2c1NCc1ccccc1	i	i	i	i	i	/	/	/	/	/	/
Cc1ccc2c(c1)N(C(=O)CCC(=O)NCc1cccc(Br)c1)CC(C)O2 (stereo not drawn)	i	i	i	i	i	/	/	/	/	/	/
CCN1CCN(CCNC(=O)C2CCN(Cc3nc(-c4ccc(Cl)cc4)oc3C)CC2)CC1	i	i	i	i	i	/	/	/	/	/	/
COc1ccc(C)cc1S(=O)(=O)n1c([N+](=O)[O-])cnc1C	i	i	i	i	i	/	/	/	/	/	/
CCOc1ccc(-n2c(-c3ccc(Cl)cc3)c[n+]3c2SCC3)cc1	i	-7.3*	i	i	-6*	-71%*	80%*	i	36%*	42%*	i
COC(=O)Cc1c[nH]c2cccc(OCC(O)CN(Cc3ccccc3)C(C)C)c12 (stereo not drawn)	i	-7.2*	i	i	i	/	/	/	/	i	i	TRPC4 sel inh 2=72%*;TRPC4 spec=0.3%*;HEK293 MPD ctr 2-1=i;HEK293 MPD ctr-1=i
CC(=O)c1ccc2cccc3c2c1N=CN3C	i	-8.9*	i	i	i	-146%*	68%*	-66%*	50%*	50%*	i
Cc1[nH]c2c(C)cccc2c1CCNS(=O)(=O)c1cccc([N+](=O)[O-])c1	i	-8.7*	i	i	i	-100%*	i	-26%*	32%*	i	i
CC(C)CNC(=S)N1CCN(c2nc3ccccc3s2)CC1	i	i	i	i	i	/	/	/	/	/	/
CCCCc1c(C)c(C#N)c2nc3ccccc3n2c1NCCN(C)C	i	i	i	i	i	/	/	/	/	/	/
Cn1c(NCc2c[nH]c3ccccc23)nc2ccccc21	i	-6.7*	i	i	-5*	/	/	/	/	i	i	TRPC4 sel inh 2=48%*;TRPC4 spec=-12%*;HEK293 MPD ctr 2-1=i;HEK293 MPD ctr-1=-214%*
Cc1ccc(C(=O)N2CCn3c(C)ccc3C2C)cc1 (stereo not drawn)	i	i	i	i	i	/	/	/	/	/	/
CN=C1c2cc3c(Br)c(OC)ccc3n2CCN1C	i	-8.3*	i	i	i	/	/	/	/	i	i	TRPC4 sel inh 2=i;TRPC4 spec=-14%*;HEK293 MPD ctr 2-1=10%*;HEK293 MPD ctr-1=-280%*
CC12CNCC(C)(CN(C(c3ccccc3)c3ccccc3)C1)C2	i	-5.6*	i	i	i	182%*	i	76%*	90%*	i	/
COc1ccc(-n2c(-c3ccc(Br)cc3)c[n+]3c2CCC3)cc1	i	-7.2*	i	i	i	/	/	/	/	61%*	i	TRPC4 sel inh 2=76%*;TRPC4 spec=i;HEK293 MPD ctr 2-1=-75%*;HEK293 MPD ctr-1=-192%*
COc1ccc(-c2cn(-c3ccc(SC(F)F)cc3)c3[n+]2CCC3)cc1OC	i	-6.3*	i	i	i	-137%*	128%*	-20%*	38%*	64%*	i
O=C(OCC(=O)N1CCCc2ccccc21)c1ccc(C(F)(F)F)cc1	i	i	i	i	i	/	/	/	/	/	/
NS(=O)(=O)c1ccc(CNC(=O)Cc2c(F)cccc2Cl)cc1	i	i	i	i	i	/	/	/	/	/	/
CCN(CC)CCCNC(=O)CCC(=O)Nc1ccc2nc(N3CCC(C)CC3)cc(C)c2c1	i	-6.1*	i	i	i	136%*	i	22%*	i	i	/
O=C(OCCN1CCCCC1)C1(c2ccccc2)CCCC1	i	-7.4*	i	i	i	/	/	/	/	83%*	/	TRPC4 sel inh 2=i;TRPC4 spec=19%*;HEK293 MPD ctr 2-1=21%*;HEK293 MPD ctr-1=16%*
COc1ccccc1-n1cnnc1SCC(=O)NCC1CCCO1 (stereo not drawn)	i	i	i	i	i	/	/	/	/	/	/
Cc1ccc2c(c1)NC(=O)C(CC(=O)Nc1ccc(CN3CCC(C)CC3)cc1)O2 (stereo not drawn)	i	-8.5*	i	i	i	/	/	/	/	79%*	i	TRPC4 sel inh 2=i;TRPC4 spec=i;HEK293 MPD ctr 2-1=-4.5%*;HEK293 MPD ctr-1=i
COc1ccc(CCNC(=O)CCS(=O)(=O)Cc2ccccc2C)cc1OC	i	i	i	i	i	/	/	/	/	/	/

Screens (PubChem BioAssay)
